Assay results published in ChEMBL document CHEMBL3769392, “Synthesis, antiproliferative activities, and computational evaluation of novel isocoumarin and 3,4-dihydroisocoumarin derivatives” (Eur J Med Chem, 2016).
In brackets after ≈: the same amount, converted by molar mass.

How the values were obtained:
U-251 = experiment: Antiproliferative activity against human U251 cells after 48 hrs by SRB assay; type: functional; details: U-251, 48 h
Method in brief: (§1)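 Cells kept in RPMI 1640 with 5% FBS and 1% penicillin/streptomycin at 37 °C, 5% CO2, and used at passages 5–12. Seeded at 3 to 5 x 10^4 cells/mL and exposed 48 h to 0.25, 2.5, 25 and 250 µg/mL in DMSO/RPMI (final DMSO ≤ 0.25%). Doxorubicin 0.025–25 µg/mL served as positive control. Fixed with 50% TCA at T0 and at endpoint, SRB protein read at 540 nm. Growth was T0-corrected and GI50 taken by non-linear regression.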

MCF7 = experiment: Antiproliferative activity against human MCF7 cells after 48 hrs by SRB assay; type: functional; details: MCF7, 48 h; method in brief: as §1
[1] = Antiproliferative activity against human NCI-ADR-RES cells after 48 hrs by SRB assay; type: functional; method in brief: as §1
786-0 = experiment: Antiproliferative activity against human 786-0 cells after 48 hrs by SRB assay; type: functional; details: 786-0, 48 h; method in brief: as §1
NCI-H460 [2] = experiment: Antiproliferative activity against human NCI-H460 cells after 48 hrs by SRB assay; type: functional; details: NCI-H460, 48 h; method in brief: as §1
[3] = Antiproliferative activity against human PC3 cells after 48 hrs by SRB assay; type: functional; details: PC-3, 48 h; method in brief: as §1
HT-29 = experiment: Antiproliferative activity against human HT-29 cells after 48 hrs by SRB assay; type: functional; details: HT-29, 48 h; method in brief: as §1
[4] = Cytotoxicity against human HaCaT cells after 48 hrs by SRB assay; type: cell-based; method in brief: as §1
HaCaT [5] = experiment: Selectivity index, ratio of GI50 for human HaCaT cells to GI50 for human U251 cells; type: functional
HaCaT [6] = experiment: Selectivity index, ratio of GI50 for human HaCaT cells to GI50 for human MCF7 cells; type: functional
HaCaT [7] = experiment: Selectivity index, ratio of GI50 for human HaCaT cells to GI50 for human NCI-ADR-RES cells; type: functional
HaCaT [8] = experiment: Selectivity index, ratio of GI50 for human HaCaT cells to GI50 for human 786-0 cells; type: functional
NCI-H460 [9] = experiment: Selectivity index, ratio of GI50 for human HaCaT cells to GI50 for human NCI-H460 cells; type: functional
HaCaT [10] = experiment: Selectivity index, ratio of GI50 for human HaCaT cells to GI50 for human PC3 cells; type: functional
HaCaT [11] = experiment: Selectivity index, ratio of GI50 for human HaCaT cells to GI50 for human HT-29 cells; type: functional

| GI50 (U-251) [µg/mL] | GI50 (MCF7) [µg/mL] | GI50 (786-0) [µg/mL] | GI50 (NCI-H460 [2]) [µg/mL] | GI50 (HT-29) [µg/mL] | Structure (SMILES) | GI50 [1] [µg/mL] | GI50 [3] [µg/mL] | GI50 at 48 h [4] [µg/mL] | RatioGI50 (HaCaT [5]) | RatioGI50 (HaCaT [6]) | RatioGI50 (HaCaT [7]) | RatioGI50 (HaCaT [8]) | RatioGI50 (NCI-H460 [9]) | RatioGI50 (HaCaT [10]) | RatioGI50 (HaCaT [11]) |
| --- | --- | --- | --- | --- | --- | --- | --- | --- | --- | --- | --- | --- | --- | --- | --- |
| 28.5 (≈ 87.6 µM) | 26.5 (≈ 81.4 µM) | 28.6 (≈ 87.9 µM) | 29.6 (≈ 91 µM) | 25.8 (≈ 79.3 µM) | COc1ccc2cc(COCCCc3cccnc3)oc(=O)c2c1 | 28 (≈ 86.1 µM) | 25 (≈ 76.8 µM) | 26.2 (≈ 80.5 µM) | 0.92 | 0.99 | 0.94 | 0.92 | 0.89 | 1.05 | 1.02 |
| 19.4 (≈ 63.7 µM) | 6 (≈ 19.7 µM) | 25.5 (≈ 83.8 µM) | 32 (≈ 105 µM) | 28.3 (≈ 93 µM) | CCCCCOCCCc1cc2ccc(OC)cc2c(=O)o1 | 7.4 (≈ 24.3 µM) | 8 (≈ 26.3 µM) | 5.5 (≈ 18.1 µM) | 0.28 | 0.92 | 0.74 | 0.22 | 0.17 | 0.69 | 0.19 |
| 26.3 (≈ 74.4 µM) | 23.8 (≈ 67.3 µM) | 28.7 (≈ 81.2 µM) | 25.2 (≈ 71.3 µM) | 25 (≈ 70.7 µM) | COc1ccc2cc(CCCOCCCc3cccnc3)oc(=O)c2c1 | 19.3 (≈ 54.6 µM) | 26.3 (≈ 74.4 µM) | 27 (≈ 76.4 µM) | 1.03 | 1.13 | 1.4 | 0.94 | 1.07 | 1.03 | 1.08 |
| 32.2 (≈ 105 µM) | 32.3 (≈ 105 µM) | 31.9 (≈ 104 µM) | 33.7 (≈ 110 µM) | 43.5 (≈ 142 µM) | CCCCCOCCCC1Cc2ccc(OC)cc2C(=O)O1 (racemic) | 42.3 (≈ 138 µM) | 29.5 (≈ 96.3 µM) | 32.3 (≈ 105 µM) | 1 | 1 | 0.76 | 1.01 | 0.96 | 1.09 | 0.74 |
| 167 (≈ 811 µM) | 32.6 (≈ 158 µM) | 37.6 (≈ 182 µM) | 93.2 (≈ 452 µM) | 80.3 (≈ 389 µM) | COc1ccc2cc(CO)oc(=O)c2c1 | 160 (≈ 778 µM) | 49.2 (≈ 239 µM) | 134 (≈ 652 µM) | 0.8 | 4.12 | 0.84 | 3.57 | 1.44 | 2.73 | 1.67 |
| 226 (≈ 621 µM) | 28.2 (≈ 77.4 µM) | ≥ 250 | 211 (≈ 578 µM) | 31.2 (≈ 85.6 µM) | COc1ccc2c(c1)C(=O)OC(CCCn1nnnc1-c1ccccc1)C2 (racemic) | 142 (≈ 390 µM) | 23.9 (≈ 65.6 µM) | ≥ 250 | >2.29 | >8.87 | >1.76 |  | >1.19 | > 10.5 | >8.01 |
| ≥ 250 | 18.6 (≈ 46.9 µM) | ≥ 250 | ≥ 250 | 13.7 (≈ 34.6 µM) | COc1ccc2c(c1)C(=O)OC(CCCSc1nnnn1-c1ccccc1)C2 (racemic) | 132 (≈ 333 µM) | 45.1 (≈ 114 µM) | ≥ 250 |  | >13.44 | >1.89 |  |  | >5.54 | >18.25 |

Further lines, the compound ahead of its results:

| Structure (SMILES) | GI50 (U-251) [µg/mL] | GI50 (MCF7) [µg/mL] | GI50 (786-0) [µg/mL] | GI50 (NCI-H460 [2]) [µg/mL] | GI50 (HT-29) [µg/mL] | GI50 [1] [µg/mL] | GI50 [3] [µg/mL] | GI50 at 48 h [4] [µg/mL] | RatioGI50 (HaCaT [5]) | RatioGI50 (HaCaT [6]) | RatioGI50 (HaCaT [7]) | RatioGI50 (HaCaT [8]) | RatioGI50 (NCI-H460 [9]) | RatioGI50 (HaCaT [10]) | RatioGI50 (HaCaT [11]) |
| --- | --- | --- | --- | --- | --- | --- | --- | --- | --- | --- | --- | --- | --- | --- | --- |
| COc1cccc2c1C(=O)c1c(O)c3c(c(O)c1C2=O)C[C@@](O)(C(=O)CO)C[C@@H]3O[C@H]1C[C@H](N)[C@H](O)[C@H](C)O1 [DOXORUBICIN] | < 0.025 | < 0.025 | 0.025 (≈ 0.046 µM) | < 0.025 | 0.13 (≈ 0.239 µM) | 0.14 (≈ 0.258 µM) | 0.085 (≈ 0.156 µM) | < 0.025 |  |  |  |  |  |  |  |
| COc1ccc2c(c1)C(=O)OC(CCCO)C2 (racemic) | 135 (≈ 571 µM) | 80.8 (≈ 342 µM) | 102 (≈ 430 µM) | 136 (≈ 574 µM) | 132 (≈ 559 µM) | 93.3 (≈ 395 µM) | 70.7 (≈ 299 µM) | 130 (≈ 551 µM) | 0.97 | 1.12 | 1.4 | 1.28 | 0.96 | 1.84 | 0.99 |
| COc1ccc2c(c1)C(=O)OC(CO)C2 (racemic) | ≥ 250 | 250 (≈ 1200 µM) | ≥ 250 | ≥ 250 | ≥ 250 | ≥ 250 | 175 (≈ 842 µM) | ≥ 250 |  | >1 |  |  |  | >1.43 |  |
| COc1ccc2cc(CCCn3nnnc3-c3ccccc3)oc(=O)c2c1 | 67.4 (≈ 186 µM) | 75.2 (≈ 208 µM) | 224 (≈ 619 µM) | ≥ 250 | ≥ 250 | ≥ 250 | 180 (≈ 496 µM) | ≥ 250 | >3.71 | >3.32 |  | >1.12 |  | >1.39 |  |
| O=c1oc(CO)cc2ccccc12 | ≥ 250 | 89.3 (≈ 507 µM) | ≥ 250 | ≥ 250 | 168 (≈ 956 µM) | ≥ 250 | 118 (≈ 669 µM) | 222 (≈ 1260 µM) |  | 2.49 |  |  |  | 1.88 | 1.32 |
| O=C1OC(CO)Cc2ccccc21 (racemic) | ≥ 250 | 0.66 (≈ 3.7 µM) | ≥ 250 | ≥ 250 | ≥ 250 | ≥ 250 | ≥ 250 | ≥ 250 |  | >378.79 |  |  |  |  |  |
| COc1ccc2cc(CCCSc3nnnn3-c3ccccc3)oc(=O)c2c1 | 43.3 (≈ 110 µM) | 45.7 (≈ 116 µM) | 51.1 (≈ 130 µM) | ≥ 250 | ≥ 250 | ≥ 250 | 144 (≈ 366 µM) | ≥ 250 | >5.77 | >5.47 |  | >4.89 |  | >1.73 |  |
| COc1ccc2cc(CCCO)oc(=O)c2c1 | 28.9 (≈ 123 µM) | 25.8 (≈ 110 µM) | 26.9 (≈ 115 µM) | 29.1 (≈ 124 µM) | 29.1 (≈ 124 µM) | 28.1 (≈ 120 µM) | 25.9 (≈ 111 µM) | 29 (≈ 124 µM) | 1 | 1.12 | 1.03 | 1.08 | 1 | 1.12 | 1 |
